Laboratory results as given in article PMC7305479 (Russian Journal of Bioorganic Chemistry, 2020).

Experiments:
[1] = system: respiratory syncytial virus A2; assay: Antiviral activity against respiratory syncytial virus in HEp-2 culture; type: cell-based, Human respiratory syncytial virus (RSV); details: for SI (selectivity index, CC50/EC50): RSV, HEp-2 cells
Method in brief: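 HEp-2 monolayers infected with 10-fold dilutions (10–1–10–7) of RSV A2. Test compound was pre-applied 1 h in 3-fold dilutions, starting from the CC50-level concentration made from a 2000 µg/mL DMSO stock. It was re-added at double concentration with virus for 1 h, then washed out and re-applied for 6 days at 37°C, 5% CO2. Read-out was acetone-fixed cell-ELISA (TMB, OD 450 nm), with Reed–Muench titers.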

HEp-2 culture = assay: Cytotoxicity measurement; type: cell-based; details: for CC50: MTT, 24 h
Method in brief: (§1)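 Test compound was diluted 2-fold in medium from 2000 µg/mL DMSO stocks and applied to washed monolayers for 24 h at 37°C, 5% CO2. Cells were PBS-washed, then given MTT ([…] in medium) for 1.5 h. The product was dissolved in 96% ethanol and OD read at 535 nm. CC50 was derived from the data by curve analysis.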

[2] = system: parainfluenza type 3 strain v2932; assay: microbe, parasite or virus in culture; type: cell-based, Human parainfluenza virus type 3 (PIV-3); details: for SI (selectivity index, CC50/EC50): PIV-3, HEp-2 cells
MDCK cell culture = assay: Cytotoxicity measurement; type: cell-based
Method in brief: as §1

[3] = system: influenza virus strain A/PR/8/34 (H1N1); assay: organism not typed; type: cell-based, Influenza A virus (IVA); details: for SI (selectivity index, CC50/EC50): Influenza A virus, MDCK cells
[4] = system: broad spectrum of enveloped viruses; details: cited from earlier work
tick-borne encephalitis = details: cited from earlier work
herpes simplex type 1 = details: cited from earlier work
Cytotoxicity measurement [5] = type: cell-based; details: human, HEp-2 cells
Method in brief: as §1

Cytotoxicity measurement [6] = type: cell-based; details: dog, MDCK cells
Method in brief: as §1

Solubility = type: physicochemical
[7] = human respiratory syncytial virus, HEp-2

SMILES	antiviral activity (in words) [4]	SI (selectivity index, CC50/EC50) [1]	EC50 [1, 7] [µM]	CC50 at 24 h (Cytotoxicity measurement [5]) [µM]	EC50 ([2]; Human respirovirus 3, HEp-2) [µM]	SI (selectivity index, CC50/EC50) [2]	CC50 at 24 h (Cytotoxicity measurement [6]) [µM]	SI (selectivity index, CC50/EC50) [3]	EC50 ([3]; MDCK) [µM]	further results
O=c1[nH]c(=O)n([C@@H]2O[C@H](CO)[C@@H](O)[C@@H]2O)cc1C#Cc1ccc2c3cccc4cccc(c5cccc1c52)c43 [aUY11 (II), 5-(perylen-3-ylethynyl)-arabino-uridine]	highly active									EC50 ([1]; RSV A2 in HEp-2 cells): 2.3 ± 0.1 µM; CC50 (HEp-2 culture; HEp-2 culture (PIV-3 columns)): 998 ± 59 µM; CC50 (HEp-2 culture; HEp-2 culture (RSV columns)): 998 ± 59 µM; EC50 ([2]; PIV-3 strain v2932 in HEp-2 cells): 1.3 ± 0.3 µM; CC50 (MDCK cell culture; MDCK cell culture (IVA columns), MTT, 24 h): 894 ± 23 µM; EC50 ([3]; Influenza A virus A/PR/8/34 (H1N1) in MDCK cells): 5.2 ± 0.4 µM
CC(C)(C)C(=O)OCn1c(=O)c(C#Cc2ccc3c4cccc5cccc(c6cccc2c63)c54)cn(CC(=O)O)c1=O [cm1pUY11 (III), 1-carboxymethyl-3-pivaloyloxymethyl-5-(perylen-3-ylethynyl)uracil]		24	1.9 ± 0.1	45 ± 3.4	4.3 ± 0.2	10	34 ± 1.9	68	0.5 ± 0.02	antiviral activity (in words) (tick-borne encephalitis): activity; antiviral activity (in words) (herpes simplex type 1): activity; cytotoxic properties (in words) (HEp-2 culture; HEp-2 cell culture, compared with the other three compounds): significantly more pronounced cytotoxic properties; cytotoxic properties (in words) (MDCK cell culture; MDCK cell culture, compared with the other three compounds): significantly more pronounced cytotoxic properties
O=c1[nH]c(=O)n([C@H]2C[C@H](O)[C@@H](CO)O2)cc1C#Cc1ccc2c3cccc4cccc(c5cccc1c52)c43 [dUY11 (I), 5-(perylen-3-ylethynyl)-2′-deoxy-uridine]	highly active	330	1.8 ± 0.2	598 ± 44	2.2 ± 0.5	270	492 ± 56	180	2.7 ± 0.7	
O=c1[nH]c(=O)n([C@@H]2O[C@H](CO)[C@@H](O)[C@H]2O)cc1C#Cc1ccc2c3cccc4cccc(c5cccc1c52)c43 [rUY11 (IV), 5-(Perylen-3-ylethynyl)uridine]		84	7.1 ± 0.2	599 ± 23	2.9 ± 0.4	210	658 ± 34	100	6.4 ± 1.2	solubility in DMSO (Solubility; DMSO): fairly soluble; solubility in water (Solubility; water): only slightly soluble
